This is an account of results in ChEMBL document CHEMBL1140915, “Second-generation highly potent and selective inhibitors of the hepatitis C virus NS3 serine protease” (J Med Chem, 2009).

Data set [1] in a line: Inhibition of HCV NS3 protease in absence of human serum. Set-up: species or system Hepacivirus hominis. In a few lines: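 Continuous enzymatic assay using NS4A-tethered single-chain HCV NS3 serine protease, without human serum. Ki* is the equilibrium constant, which includes the reversible covalent ketone–serine bond. Compounds were tested as P1 diastereomer mixtures (2:1 to 1:2) that equilibrate rapidly under assay conditions.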

Data set [2] is described as follows: Selectivity for HCV NS3 protease over human neutrophil elastase. In outline: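 Compounds were also assayed against human neutrophil elastase. Selectivity is expressed as the HNE/HCV ratio of the two enzyme potencies.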
For another data set, the system named is Hepatitis C virus. Kind of data set: Antiviral activity against HCV assessed as inhibition of virus replication by cell based assay in absence of human serum. The data set is classed as functional, Hepacivirus hominis. In outline:
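Replicon-based cellular assay run without human serum. EC90 is the concentration that inhibits replicon replication by 90%. Compounds were tested as rapidly equilibrating P1 diastereomer mixtures.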

Data set [3] in a line: AUC in rat at 10 mg/kg, po administered with 20% HPBCD. The conditions noted are these: plasma. The data set is classed as ADME, organism-based. Further details: dose 10 mg/kg, route oral.

One may read the Ki as the dissociation constant of the complex between target and ligand, obtained from inhibition or displacement. Low values mean tighter binding, high ones weaker binding. One may read the EC90 as the concentration needed for an effect of 90%. What is called AUC is concentration integrated over time. A higher AUC goes with more exposure.

With `C=CCNC(=O)C(=O)C(CC1CCC1)NC(=O)[C@@H]1[C@@H]2[C@H](CN1C(=O)[C@@H](NC(=O)N[C@@H](CN1C(=O)CC(C)(C)CC1=O)C(C)(C)C)C(C)(C)C)C2(C)C` (stereo partly drawn), the affinity in data set [1] corresponds to a Ki of 0.007 µM. Further, in data set [2], the Ratio came out at 6400. The 90% effect concentration (EC90) in the data set with Hepatitis C virus came out at 0.04 µM.
The corresponding values for `CCCCC(NC(=O)[C@@H]1[C@@H]2[C@H](CN1C(=O)[C@@H](NC(=O)N[C@@H](CN1C(=O)CC(C)(C)CC1=O)C(C)(C)C)C(C)(C)C)C2(C)C)C(=O)C(=O)NC1CC1` (stereo partly drawn) are 0.005 µM, 6100 and 0.03 µM.
In data set [3], `C=CCNC(=O)C(=O)C(CCCC)NC(=O)[C@@H]1[C@@H]2[C@H](CN1C(=O)[C@@H](NC(=O)N[C@@H](CN1C(=O)CCCC1=O)C(C)(C)C)C(C)(C)C)C2(C)C` (stereo partly drawn) gave an AUC of 440 nM·h. The affinity in data set [1], expressed as Ki, was 0.008 µM. In addition, in data set [2], the Ratio was 69000. Besides, in the data set with Hepatitis C virus, the EC90 worked out at 0.15 µM.
`C=CCNC(=O)C(=O)C(CCCC)NC(=O)[C@@H]1[C@@H]2[C@H](CN1C(=O)[C@@H](NC(=O)N[C@@H](CN1C(=O)C3CC3C1=O)C(C)(C)C)C(C)(C)C)C2(C)C` (stereo partly drawn) returned a Ki in data set [1] of 0.005 µM. The Ratio in data set [2] stood at 9500. In addition, the EC90 in the data set on Hepatitis C virus was determined as 0.07 µM.
The corresponding values for `CCCCC(NC(=O)[C@@H]1[C@@H]2[C@H](CN1C(=O)[C@@H](NC(=O)N[C@@H](CN1C(=O)CC(C)(C)CC1=O)C(C)(C)C)C(C)(C)C)C2(C)C)C(=O)C(=O)NCc1ccccc1` (stereo partly drawn) are 0.014 µM, 1100 and 0.04 µM.
Taken in the same sequence, the figures for `C=CCNC(=O)C(=O)C(CCCC)NC(=O)[C@@H]1[C@@H]2[C@H](CN1C(=O)[C@@H](NC(=O)N[C@@H](CN1C(=O)c3ccccc3C1=O)C(C)(C)C)C(C)(C)C)C2(C)C` (stereo partly drawn) were 0.03 µM, 500 and 0.75 µM.
The corresponding values for `C=CCNC(=O)C(=O)C(CCCC)NC(=O)[C@@H]1[C@@H]2[C@H](CN1C(=O)[C@@H](NC(=O)N[C@@H](CN1C(=O)CN(C)C1=O)C(C)(C)C)C(C)(C)C)C2(C)C` (stereo partly drawn) are 0.019 µM, 1200 and 0.25 µM.
In the case of `C=CCNC(=O)C(=O)C(CCCC)NC(=O)[C@@H]1[C@@H]2[C@H](CN1C(=O)[C@@H](NC(=O)N[C@@H](CN1C(=O)NC(C)(C)C1=O)C(C)(C)C)C(C)(C)C)C2(C)C` (stereo partly drawn), affinity in data set [1] was put at a Ki of 0.011 µM. Besides, the Ratio in data set [2] came out at 2500. Besides, in the data set on Hepatitis C virus, the 90% effect concentration (EC90) came to 0.25 µM.
In data set [1], `CCCCC(NC(=O)[C@@H]1[C@@H]2[C@H](CN1C(=O)[C@@H](NC(=O)N[C@@H](CN1C(=O)CC(C)(C)CC1=O)C(C)(C)C)C(C)(C)C)C2(C)C)C(=O)C(=O)NCc1ccccn1` (stereo partly drawn) showed an inhibition constant Ki of 0.022 µM. The Ratio in data set [2] came out at 2500. Further, the EC90 with Hepatitis C virus was 0.08 µM.
The corresponding values for `C=CCNC(=O)C(=O)C(CCCC)NC(=O)[C@@H]1[C@@H]2[C@H](CN1C(=O)[C@@H](NC(=O)N[C@@H](CN1C(=O)CCC(C)(C)C1=O)C(C)(C)C)C(C)(C)C)C2(C)C` (stereo partly drawn) are 0.007 µM, 3100 and 0.035 µM.
In the case of `C=CCNC(=O)C(=O)C(CCCC)NC(=O)[C@@H]1[C@@H]2[C@H](CN1C(=O)C(NC(=O)NC(CN1C(=O)CC(C)(C)CC1=O)C(C)(C)C)C1Cc3ccccc3C1)C2(C)C` (single isomer, unassigned), the affinity in data set [1], expressed as Ki, was 0.004 µM. For the same compound, the Ratio in data set [2] was found to be 1800. In addition, the 90% effect concentration (EC90) in the data set with Hepatitis C virus was 0.1 µM.
The compound `C#CCCC(NC(=O)[C@@H]1[C@@H]2[C@H](CN1C(=O)[C@@H](NC(=O)NC(CN1C(=O)CC(C)(C)CC1=O)C(C)(C)C)C(C)(C)C)C2(C)C)C(=O)C(=O)NCC=C` (single isomer, unassigned) returned a Ki in data set [1] of 0.002 µM. Moreover, the Ratio in data set [2] came to 230. The EC90 in the data set on Hepatitis C virus amounted to 0.04 µM.
The corresponding values for `C=CCNC(=O)C(=O)C(CCCC)NC(=O)[C@@H]1[C@@H]2[C@H](CN1C(=O)[C@@H](NC(=O)NC(CN1C(=O)CCNC1=O)C(C)(C)C)C(C)(C)C)C2(C)C` (single isomer, unassigned) are 0.004 µM, 4300 and 0.15 µM.
In data set [1], `CCCCC(NC(=O)[C@@H]1[C@@H]2[C@H](CN1C(=O)[C@@H](NC(=O)NC(CN1C(=O)CC(C)(C)CC1=O)C(C)(C)C)C(C)(C)C)C2(C)C)C(=O)C(=O)NCc1cccs1` (single isomer, unassigned) came in with an inhibition constant Ki of 0.012 µM. In addition, the Ratio in data set [2] amounted to 900. The EC90 with Hepatitis C virus was determined as 0.1 µM.
Taken in the same sequence, the figures for `C=CCNC(=O)C(=O)C(CCCC)NC(=O)[C@@H]1[C@@H]2[C@H](CN1C(=O)[C@@H](NC(=O)NC(CN1C(=O)COCC1=O)C(C)(C)C)C(C)(C)C)C2(C)C` (single isomer, unassigned) were 0.008 µM, 7200 and 0.5 µM.
Taken in the same sequence, the figures for `C=CCNC(=O)C(=O)C(CCCC)NC(=O)[C@@H]1[C@@H]2[C@H](CN1C(=O)[C@@H](NC(=O)NC(CN1C(=O)N(C)C(C)(C)C1=O)C(C)(C)C)C(C)(C)C)C2(C)C` (single isomer, unassigned) were 0.008 µM, 1600 and 0.06 µM.
`C=CCNC(=O)C(=O)C(CCCC)NC(=O)[C@@H]1[C@@H]2[C@H](CN1C(=O)[C@@H](NC(=O)NC(CN1C(=O)CC(C)(C)CC1=O)C(C)(C)C)C(C)(C)C)C2(C)C` (single isomer, unassigned) had an AUC in data set [3] of 1580 nM·h. In data set [1], this compound yielded a Ki of 0.004 µM. The Ratio in data set [2] amounted to 9300. Besides, the EC90 with Hepatitis C virus came to 0.04 µM.
The compound `C=CCNC(=O)C(=O)C(CCCC)NC(=O)[C@@H]1[C@@H]2[C@H](CN1C(=O)[C@@H](NC(=O)NC(CN1C(=O)CNC1=O)C(C)(C)C)C(C)(C)C)C2(C)C` (single isomer, unassigned) returned a Ki in data set [1] of 0.008 µM. Further, the Ratio in data set [2] amounted to 1200. Moreover, the EC90 in the data set on Hepatitis C virus was 1 µM.
Turning to `C=CCNC(=O)C(=O)C(CCCC)NC(=O)[C@@H]1[C@@H]2[C@H](CN1C(=O)[C@@H](NC(=O)NC(CN1C(=O)CC3(CCCC3)CC1=O)C(C)(C)C)C(C)(C)C)C2(C)C` (single isomer, unassigned), the Ki in data set [1] stood at 0.006 µM. In data set [2], the Ratio stood at 3800. Moreover, the EC90 in the data set on Hepatitis C virus was 0.2 µM.
Taken in the same sequence, the figures for `CCCCC(NC(=O)[C@@H]1[C@@H]2[C@H](CN1C(=O)[C@@H](NC(=O)NC(CN1C(=O)CC(C)(C)CC1=O)C(C)(C)C)C(C)(C)C)C2(C)C)C(=O)C(=O)NCCC` (single isomer, unassigned) were 0.021 µM, 910 and 0.08 µM.
Taken in the same sequence, the figures for `C=CCNC(=O)C(=O)C(CCCC)NC(=O)[C@@H]1[C@@H]2[C@H](CN1C(=O)[C@@H](NC(=O)NC(CN1C(=O)CCN(C)C1=O)C(C)(C)C)C(C)(C)C)C2(C)C` (single isomer, unassigned) were 0.007 µM, 1400 and 0.06 µM.
In data set [3], `C=CCNC(=O)C(=O)C(CCCC)NC(=O)[C@@H]1[C@@H]2[C@H](CN1C(=O)[C@@H](NC(=O)NC(CN1C(=O)CN(C)CC1=O)C(C)(C)C)C(C)(C)C)C2(C)C` (single isomer, unassigned) had an AUC of 360 nM·h. Also, the affinity in data set [1], expressed as Ki, was 0.006 µM. The Ratio in data set [2] stood at 9500. For the same compound, the EC90 with Hepatitis C virus worked out at 0.04 µM.
In data set [1], `CCCCC(NC(=O)[C@@H]1[C@@H]2[C@H](CN1C(=O)[C@@H](NC(=O)NC(CN1C(=O)CC(C)(C)CC1=O)C(C)(C)C)C(C)(C)C)C2(C)C)C(=O)C(=O)NCC` (single isomer, unassigned) gave an inhibition constant Ki of 0.013 µM. In data set [2], the Ratio worked out at 8200. Further, the concentration for an effect of 90% (EC90) with Hepatitis C virus amounted to 0.07 µM.
Regarding `C=CCNC(=O)C(=O)C(CCCC)NC(=O)[C@@H]1[C@@H]2[C@H](CN1C(=O)C(NC(=O)NC(CN1C(=O)CC(C)(C)CC1=O)C(C)(C)C)C1(C)Cc3ccccc3C1)C2(C)C` (single isomer, unassigned), in data set [1], the Ki was found to be 0.032 µM. For the same compound, the Ratio in data set [2] came out at 220. Further, in the data set on Hepatitis C virus, the EC90 turned out to be 0.08 µM.
In data set [1], `C=CCNC(=O)C(=O)C(CCCC)NC(=O)[C@@H]1[C@@H]2[C@H](CN1C(=O)C(NC(=O)NC(CN1C(=O)CC(C)(C)CC1=O)C(C)(C)C)C1(C)CCCCC1)C2(C)C` (single isomer, unassigned) yielded an inhibition constant Ki of 0.004 µM. The Ratio in data set [2] came to 1000. Besides, the 90% effect concentration (EC90) in the data set with Hepatitis C virus came out at 0.045 µM.
In data set [1], `C=CCNC(=O)C(=O)C(CCCC)NC(=O)[C@@H]1[C@@H]2[C@H](CN1C(=O)[C@@H](NC(=O)NC(CN1C(=O)CN(c3ccccc3)CC1=O)C(C)(C)C)C(C)(C)C)C2(C)C` (single isomer, unassigned) showed a Ki of 0.012 µM. The Ratio in data set [2] was found to be 90. Besides, in the data set on Hepatitis C virus, the 90% effect concentration (EC90) came out at 0.1 µM.
Taken in the same sequence, the figures for `C=CCNC(=O)C(=O)C(CCCC)NC(=O)[C@@H]1[C@@H]2[C@H](CN1C(=O)[C@@H](NC(=O)NC(CN1C(=O)CC(C)(CC)CC1=O)C(C)(C)C)C(C)(C)C)C2(C)C` (single isomer, unassigned) were 0.008 µM, 2500 and 0.04 µM.
`C=CCNC(=O)C(=O)C(CCC)NC(=O)[C@@H]1[C@@H]2[C@H](CN1C(=O)[C@@H](NC(=O)NC(CN1C(=O)CC(C)(C)CC1=O)C(C)(C)C)C(C)(C)C)C2(C)C` (single isomer, unassigned) returned an inhibitory constant (Ki) in data set [1] of 0.004 µM. The Ratio in data set [2] turned out to be 1600. Moreover, in the data set with Hepatitis C virus, the EC90 turned out to be 0.04 µM.
The compound `C=CCNC(=O)C(=O)C(CCCC)NC(=O)[C@@H]1[C@@H]2[C@H](CN1C(=O)[C@@H](NC(=O)NC(CN1C(=O)CCC1=O)C(C)(C)C)C(C)(C)C)C2(C)C` (single isomer, unassigned) came in with a Ki in data set [1] of 0.013 µM. For the same compound, in data set [2], the Ratio turned out to be 2000. Moreover, the concentration for an effect of 90% (EC90) in the data set on Hepatitis C virus came to 0.23 µM.
Turning to `C=CCNC(=O)C(=O)C(CCCC)NC(=O)[C@@H]1[C@@H]2[C@H](CN1C(=O)[C@@H](NC(=O)NC(CN1C(=O)C3CCC(C3)C1=O)C(C)(C)C)C(C)(C)C)C2(C)C` (single isomer, unassigned), the affinity in data set [1] corresponds to a Ki of 0.006 µM. Further, the Ratio in data set [2] is 7000. For the same compound, the concentration for an effect of 90% (EC90) with Hepatitis C virus turned out to be 0.06 µM.
